In ChEMBL document CHEMBL1671773, “Benzoquinazoline derivatives as new agents affecting DNA processing” (Bioorg Med Chem, 2011):
pIC50: −log10 of the molar value. The source made the active and inactive calls. The rule behind the calls is not given here.

How the values were obtained:
HL-60 = assay: Growth inhibition in human HL60 cells after 72 hrs by trypan blue assay; type: functional, cell-based; details: HL-60, 72 h
How it was run: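 HL-60 cells were grown in RPMI 1640 with 15% heat-inactivated FCS and antibiotics at 37 °C under 5% CO2. 4 × 10⁴ cells per well were seeded, and after 24 h test agents were added to complete medium for 72 h. Viability was read by trypan blue. IC50 is the concentration giving 50% reduction in cell number versus control cultures.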

A-431 = assay: Growth inhibition in human A431 cells after 72 hrs by trypan blue assay; type: functional, cell-based; details: A-431, 72 h
How it was run: (§1)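 HeLa (F-12 medium) and A431 (D-MEM) cells were grown with 10% heat-inactivated FCS and antibiotics at 37 °C under 5% CO2. 4 × 10⁴ cells per well were seeded for 24 h, then medium was replaced with fresh medium containing test agents for 72 h. Viability was read by trypan blue. IC50 is the concentration halving cell number versus control.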

HeLa [1] = assay: Growth inhibition in human HeLa cells after 72 hrs by trypan blue assay; type: functional, cell-based; how it was run: as §1
Nucleic Acid [2] = assay: Stabilization of supercoiled pBR322 DNA-human recombinant topoisomerase 2 complex assessed as linear DNA formation at 8 uM after 60 mins; type: nucleic-acid assay; details: Escherichia coli
Nucleic Acid [3] = assay: Binding affinity to Salmon testes DNA assessed as drug-DNA complex formation at drug/DNA ratio 0.08 by linear flow dichroism method; type: nucleic-acid assay; details: Salmonidae
Nucleic Acid [4] = assay: Induction of Escherichia coli supercoiled pBR322 DNA cleavage at 50 uM after 60mins by gel electrophoresis; type: nucleic-acid assay
Nucleic Acid [5] = assay: Induction of Escherichia coli supercoiled pBR322 DNA cleavage after 60mins by gel electrophoresis; type: nucleic-acid assay
Nucleic Acid [6] = assay: Stabilization of supercoiled pBR322 DNA-human recombinant topoisomerase 2 complex assessed as linear DNA formation at 10 to 100 uM after 60 mins; type: nucleic-acid assay; details: Escherichia coli
HeLa [7] = assay: Induction of apoptosis in human HeLa cells assessed as induction of DNA fragmentation at 200 uM after 24 hrs using ethidium bromide staining by agarose gel electrophoresis; type: functional, cell-based
How it was run: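 HeLa cells (5 × 10⁵) were preincubated 24 h at 37 °C, then medium was replaced with fresh medium containing test agent; controls received solvent alone. After 24 h, nuclear DNA was extracted and dissolved in TE buffer (10 mM Tris pH 8, 1 mM EDTA). Fragmentation was examined on a 1% agarose gel.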

Nucleic Acid [8] = assay: Binding affinity to Salmon testes DNA assessed as drug-DNA complex formation at drug/DNA ratio 0.16 by linear flow dichroism method; type: nucleic-acid assay; details: Salmonidae
[9] = molecular target: DNA topoisomerase 2-alpha (Homo sapiens) (UniProt P11388); assay: Inhibition of human recombinant topoisomerase 2-mediated relaxation of supercoiled pBR322 DNA upt0 100 uM after 60 mins by agarose gel electrophoresis
Chain of DNA topoisomerase 2-alpha (Homo sapiens) (P11388 whole entry): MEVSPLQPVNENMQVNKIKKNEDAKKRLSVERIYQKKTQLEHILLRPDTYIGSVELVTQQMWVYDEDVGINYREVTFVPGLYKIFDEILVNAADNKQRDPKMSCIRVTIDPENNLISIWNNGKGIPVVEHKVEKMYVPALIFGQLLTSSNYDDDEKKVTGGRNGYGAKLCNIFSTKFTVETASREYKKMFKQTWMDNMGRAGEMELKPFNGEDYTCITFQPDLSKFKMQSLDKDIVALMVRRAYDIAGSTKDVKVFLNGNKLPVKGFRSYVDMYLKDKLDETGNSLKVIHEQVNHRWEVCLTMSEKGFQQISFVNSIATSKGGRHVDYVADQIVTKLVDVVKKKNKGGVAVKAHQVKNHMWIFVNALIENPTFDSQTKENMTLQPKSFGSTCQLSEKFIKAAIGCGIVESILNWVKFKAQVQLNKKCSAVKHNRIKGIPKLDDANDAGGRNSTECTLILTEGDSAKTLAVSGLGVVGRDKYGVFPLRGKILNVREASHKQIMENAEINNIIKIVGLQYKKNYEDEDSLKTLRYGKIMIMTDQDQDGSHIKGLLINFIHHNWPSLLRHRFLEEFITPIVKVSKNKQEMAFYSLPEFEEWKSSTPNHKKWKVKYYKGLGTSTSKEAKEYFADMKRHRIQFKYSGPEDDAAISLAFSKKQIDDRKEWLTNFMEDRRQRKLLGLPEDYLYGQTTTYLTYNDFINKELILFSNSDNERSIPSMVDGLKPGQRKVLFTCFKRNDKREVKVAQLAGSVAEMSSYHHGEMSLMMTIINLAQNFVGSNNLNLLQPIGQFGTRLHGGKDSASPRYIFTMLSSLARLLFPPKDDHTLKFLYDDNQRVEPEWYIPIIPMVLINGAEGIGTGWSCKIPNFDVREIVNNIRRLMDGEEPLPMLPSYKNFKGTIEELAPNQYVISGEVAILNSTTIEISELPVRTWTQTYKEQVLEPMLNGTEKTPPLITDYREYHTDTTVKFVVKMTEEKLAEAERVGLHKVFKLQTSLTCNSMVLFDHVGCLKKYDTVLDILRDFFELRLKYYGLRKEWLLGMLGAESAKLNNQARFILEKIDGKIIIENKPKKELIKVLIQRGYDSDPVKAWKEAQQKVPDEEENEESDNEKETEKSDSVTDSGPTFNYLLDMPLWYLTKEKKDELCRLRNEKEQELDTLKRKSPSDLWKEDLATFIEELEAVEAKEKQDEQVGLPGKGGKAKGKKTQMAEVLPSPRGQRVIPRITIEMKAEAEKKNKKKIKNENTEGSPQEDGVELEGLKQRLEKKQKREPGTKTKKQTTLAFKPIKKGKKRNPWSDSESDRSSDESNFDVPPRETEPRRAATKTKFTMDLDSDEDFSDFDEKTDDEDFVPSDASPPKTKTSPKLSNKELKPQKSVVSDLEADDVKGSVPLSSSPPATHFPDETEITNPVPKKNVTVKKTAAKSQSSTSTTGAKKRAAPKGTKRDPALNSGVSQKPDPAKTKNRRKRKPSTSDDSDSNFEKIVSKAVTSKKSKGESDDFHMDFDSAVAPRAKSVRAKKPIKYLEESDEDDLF
How it was run: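 Supercoiled pBR322 (0.25 µg) was incubated with 1 U topoisomerase II plus compounds for 60 min at 37 °C in 20 µL. The reaction was stopped with SDS stop buffer and 50 µg/mL proteinase K for 30 min at 37 °C. Products were run on a 1% agarose gel at room temperature, then stained with 1 µg/mL ethidium bromide and imaged under UV.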

Row | SMILES | pIC50 (HL-60) | pIC50 (A-431) | pIC50 (HeLa [1]) | Activity (Nucleic Acid [2]) | Activity (Nucleic Acid [3]) | inhibition (Nucleic Acid [4]) | inhibition (Nucleic Acid [5]) | Activity (Nucleic Acid [6]) | Activity (HeLa [7]) | Activity (Nucleic Acid [8]) | inhibition [9]
1 | Cc1c2ccncc2c(C)c2c1[nH]c1ccccc12 [ELLIPTECINE] | 6.19 | 6.33 | 6.51 | – | – | – | – | – | – | – | –
2 | CS(=O)(=O)Nc1ccc(Nc2cc3cncnc3c3ccccc23)cc1 | 4.58 | 4.24 | < 4.00 | – | – | – | – | – | – | – | –
3 | COc1cc(NS(C)(=O)=O)ccc1Nc1cc2ncncc2c2ccccc12 | 4.51 | 4.11 | < 4.00 | – | – | – | – | – | – | – | –
4 | COc1cc(NS(C)(=O)=O)ccc1Nc1c2ccccc2nc2ccccc12 [AMSACRINE] | 8.22 | 6.77 | 7.92 | Active | – | – | – | – | – | – | –
5 | CN(C)CCNc1cc2cncnc2c2ccccc12 | 4.97 | 5.44 | 4.80 | – | Active | Dose-dependent effect | Active | Active | Active | – | –
6 | CS(=O)(=O)Nc1ccc(Nc2cc3ncncc3c3ccccc23)cc1 | < 4.00 | < 4.00 | < 4.00 | – | – | – | – | – | – | – | –
7 | COc1cc(NS(C)(=O)=O)ccc1Nc1cc2cncnc2c2ccccc12 | 4.57 | < 4.00 | < 4.00 | – | – | – | – | – | – | – | –
8 | CN(C)CCNc1ncnc2c1ccc1ccccc12 | 4.21 | 4.30 | < 4.00 | – | Active | – | – | – | – | Active | inactive
9 | CN(C)CCNc1cc2ncncc2c2ccccc12 | 5.37 | 5.37 | 4.63 | – | Active | Dose-dependent effect | Active | Active | Active | – | –
